Calls of active or inactive are those of the source.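 Rule for the calls: active = compounds shifting agonist potency at least twofold either way, or pushing peak agonist response below 75% or above 125%; inactive = the rest.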

This note sets out measurements from PubChem BioAssay AID588731 (Vanderbilt Specialized Chemistry Center, 2011).

The assay addresses Metabotropic glutamate receptor 7 (Rattus norvegicus) (UniProt P35400). In words: rat mGlu7 allosteric modulation, L-AP4 curve shift, profiling panel, selectivity assay for mGlu5 PAM project, thallium flux, HEK/GIRK cells (AID 588731). Conditions: L-AP4 CRC shift, at 10 µM; for Emax: measured here: L-AP4 max response with compound. The essentials:
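Test system: HEK cells with GIRK channels expressing rat mGlu7 receptor | Doses: Single test compound concentration of 10 µM final | Times: Dye load 45 min, 37 °C, agonist at 142 s | Detection: GIRK thallium flux fluorescence | Evaluation: L-AP4 EC50 fold shift and %Emax from four-parameter fits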

Metabotropic glutamate receptor 7 (Rattus norvegicus), sequence (P35400 whole entry, looked up): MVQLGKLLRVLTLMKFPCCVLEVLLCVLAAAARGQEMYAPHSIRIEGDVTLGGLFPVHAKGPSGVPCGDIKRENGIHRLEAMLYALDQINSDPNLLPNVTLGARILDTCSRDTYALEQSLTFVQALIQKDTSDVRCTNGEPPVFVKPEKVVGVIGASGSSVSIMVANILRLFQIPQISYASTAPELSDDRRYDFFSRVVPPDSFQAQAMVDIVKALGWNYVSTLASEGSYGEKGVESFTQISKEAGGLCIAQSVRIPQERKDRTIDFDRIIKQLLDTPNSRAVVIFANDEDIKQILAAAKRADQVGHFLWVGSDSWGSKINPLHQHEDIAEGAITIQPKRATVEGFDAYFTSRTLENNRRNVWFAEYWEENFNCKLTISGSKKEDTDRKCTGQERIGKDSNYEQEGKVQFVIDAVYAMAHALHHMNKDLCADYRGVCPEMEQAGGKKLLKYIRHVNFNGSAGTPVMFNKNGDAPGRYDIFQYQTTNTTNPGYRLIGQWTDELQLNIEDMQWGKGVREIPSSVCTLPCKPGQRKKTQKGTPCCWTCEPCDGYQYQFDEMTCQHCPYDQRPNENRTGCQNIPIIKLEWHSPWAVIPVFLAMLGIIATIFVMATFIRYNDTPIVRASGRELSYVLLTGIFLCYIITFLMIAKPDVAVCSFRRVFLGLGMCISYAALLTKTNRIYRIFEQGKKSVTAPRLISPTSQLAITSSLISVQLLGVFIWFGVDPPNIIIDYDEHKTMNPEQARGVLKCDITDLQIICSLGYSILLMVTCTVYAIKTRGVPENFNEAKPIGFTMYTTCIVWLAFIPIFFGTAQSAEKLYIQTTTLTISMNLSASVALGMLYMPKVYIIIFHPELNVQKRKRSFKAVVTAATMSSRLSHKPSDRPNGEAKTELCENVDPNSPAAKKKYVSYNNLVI

As to `CC1(NC(=O)c2ccc(C#Cc3cccc(F)c3)cn2)COC1`, the fold shift is 0.77 (inactive) and the Emax – broadly, the size of the effect at its maximum, as opposed to the concentration needed – worked out at 92.3%.

As to `C[C@@H](NC(=O)c1ccc(C#Cc2cccc(F)c2)cn1)C(C)(C)O`, the fold shift is 1.04 (inactive) and the Emax was determined as 92%.
